Results reported in ChEMBL document CHEMBL3085733, “Modulation of the fibrillogenesis inhibition properties of two transthyretin ligands by halogenation” (J Med Chem, 2013).

Legend:
[1] = Binding affinity to human recombinant TTR Y78F mutant after 5 mins by isothermal titration calorimetry
How it was run: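 Recombinant human TTR Y78F (E. coli-expressed), 20−30 μM in cell, in 100 mM potassium phosphate, KCl, 1 mM EDTA, 5% (v/v) DMSO, pH 7.6, filtered and degassed 5 min. Titrant was 500 μM ligand in the same buffer. One 0.5−1 μL injection, then 1.5−2 μL injections every 150 s, 25 °C. Dilution blanks subtracted; isotherms fitted to a two identical-site model to give Kd.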

[2] = Inhibition of human recombinant TTR Y78F mutant-mediated fibrillogenesis after 30 mins by turbidimetric assay
How it was run: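 Recombinant TTR Y78F (4 mg/mL in 20 mM potassium phosphate, 100 mM KCl, 1 mM EDTA, pH 7.6) was preincubated 30 min at 37 °C with 0−40 μM compound (final). Acid fibrillogenesis was started with pH 4.2 acetate buffer, giving final 0.4 mg/mL TTR and 5% DMSO. A340 was read every 1 min for 1.5 h at 37 °C. IC50 came from fitting initial rates to v0 = A + B·exp(−C[I]).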

[3] = species: Homo sapiens; assay: Inhibition of human recombinant TTR Y78F mutant-mediated fibrillogenesis at 40 uM after 30 mins by turbidimetric assay relative to control
How it was run: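 Y78F TTR turbidity assay: 30 min preincubation at 37 °C with 0−40 μM compound, then pH 4.2 acetate buffer (final 0.4 mg/mL TTR, 5% DMSO). A340 was monitored for 1.5 h at 37 °C. Initial rates were fitted to v0 = A + B·exp(−C[I]). RA% is the percentage reduction in fibril formation rate at high inhibitor concentration versus no inhibitor.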

Row | SMILES | Kd [1] [µM] | IC50 [2] [µM] | inhibition [3] [%]
1 | O=C(O)c1ccccc1Nc1cc(Br)cc(C(F)(F)F)c1 | 0.064 | 5.9 | 91
2 | O=C(O)c1cc(-c2ccc(F)cc2F)ccc1O [DIFLUNISAL] | 1.16 | 18 | 85
3 | O=C(O)c1ccccc1Nc1cccc(C(F)(F)F)c1 [FLUFENAMIC ACID] | 0.109 | 6.2 | 89
4 | O=C(O)c1ccccc1Nc1cc(F)cc(C(F)(F)F)c1 | 0.091 | 6.5 | 91
5 | CC/C(=C(/CC)c1ccc(O)cc1)c1ccc(O)cc1 [DIETHYLSTILBESTROL] | – | 16.6 | 67
6 | O=C(O)c1cc(-c2ccc(Cl)cc2Cl)ccc1O | – | 12.8 | 75
7 | Oc1ccc(/C=C/c2cc(O)cc(O)c2)cc1 [RESVERATROL] | – | 4.5 | 89
8 | CC(C(=O)O)c1ccc(-c2ccccc2)c(F)c1 (stereo not given) [FLURBIPROFEN] | – | > 100 | 35
9 | O=C(O)c1cc(-c2ccc(F)cc2F)cc(F)c1O | 1.12 | 7.6 | 87
10 | O=C(O)Cc1ccccc1Nc1c(Cl)cccc1Cl [DICLOFENAC] | – | 26 | 74
11 | O=C(O)c1ccccc1Nc1cc(Cl)cc(C(F)(F)F)c1 | 0.086 | 6 | 86
12 | O=C(O)c1ccc(-c2cc(F)cc(F)c2)cc1 | – | 10.8 | 89
13 | Oc1c(Cl)cc(-c2cc(Cl)c(O)c(Cl)c2)cc1Cl | – | 2.1 | 100
14 | O=C(O)Cc1cc(I)c(Oc2cc(I)c(O)c(I)c2)c(I)c1 [TETRAC] | – | 4.8 | 93
15 | O=C(O)c1cc(-c2ccc(F)cc2F)cc(Br)c1O | 0.194 | 5.6 | 88
16 | N[C@@H](Cc1cc(I)c(Oc2cc(I)c(O)c(I)c2)c(I)c1)C(=O)O [LEVOTHYROXINE] | – | – | 80
17 | O=C(O)c1cc(-c2ccc(F)cc2F)cc(Cl)c1O | 0.375 | 7.5 | 89
18 | O=C(O)c1ccccc1Nc1cc(I)cc(C(F)(F)F)c1 | 0.085 | 6.4 | 94
19 | O=C(O)c1cc(-c2ccc(F)cc2F)cc(I)c1O | 0.087 | – | 94
20 | O=[N+]([O-])c1ccc(O)c([N+](=O)[O-])c1 [2,4-DINITROPHENOL] | – | 20 | 77
21 | CC1=C(/C=C/C(C)=C/C=C/C(C)=C/C(=O)O)C(C)(C)CCC1 [TRETINOIN] | – | 8.1 | 100
